# Screens as filed in PubChem BioAssay.
# SR-BI DiI inh: inhibitors of mouse SR-BI mediated HDL lipid uptake; Q61009; ldlA[mSR-BI] CHO cells, DiI-HDL uptake fluorescence, 3 h; inhibition, % at 12.5 µM; actives 0.96% (n = 320,000);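 active = mean replicate inhibition of at least 70% and a set share of replicates each scoring 70 or more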;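 also: 0% = median of neutral control wells and 100% = median of positive control wells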
# GAA850 FXN act: activators of GAA850 frataxin (FXN) promoter; HEK293 lucGAA850 FXN promoter luciferase reporter, 24 h; percent of 10 µM SAHA response; activation, % at 6 µM; actives 0.56% (n = 360,000); AID 540364;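 active = activation above the average of all compounds screened plus 3 SD, cutoff fixed separately per campaign, cut at about 7.5% in these data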;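 also: 0% = DMSO wells and 100% = 10 µM SAHA wells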
# ABCB6 inh MLPCN: human ABCB6 transporter inhibition | fluorescence ratio to DMSO, % at 10 µM | K562-ABCB6 porphyrin accumulation, flow cytometry, 1 h; active compounds read low | Q9NP58 | actives 0.19% (n = 360,000) | AID 602162;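 active = fluorescence ratio to DMSO below 75%, the collection mean minus 3 SD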;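 also: signal is porphyrin accumulated inside mitochondria; 100% equals median channel fluorescence of DMSO control wells; lower ratio means ABCB6 inhibition with less porphyrin fluorescence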
# SR-BI DiI-HDL act: activators of SR-BI mediated HDL lipid uptake. AID 504775. CHO ldlA[mSR-BI] cells, DiI-HDL uptake fluorescence, 3 h; 100 = double the neutral-control signal. activation, % at 12.5 µM. actives 0.096% (n = 320,000);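 active = mean replicate activation of at least 60% and every replicate at or above 60%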;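 also: 0% = median plate neutral-control signal and 100% = twice that signal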
#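 Assay system: LDL receptor-deficient CHO ldlA cells overexpressing murine SR-BI / Medium: BSA-supplemented, HEPES-buffered Ham's F12, pH 7.4 / Probe or stimulus: DiI-labelled HDL at 10 µg/mL final / Timing: compound with DiI-HDL co-incubation, 3 h at 37 °C / Technique: bottom-read cell fluorescence after medium removal, ex 550/em 595 nm / Measure: HDL uptake via cellular fluorescence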
# AHR activator: human AHR activation. AID 2796. activation, % at 5 µM. AHR-responsive luciferase reporter cells, luminescence. actives 2.5% (n = 320,000); in the data active = activation above about 47%;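 also: 0% = vehicle wells and 100% = reference agonist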
# HIF act: HIF pathway transcriptional activation | U2OS HRE-luciferase reporter, luminescence; normalized: DMSO 0%, desferrioxamine 100% | activation, % at 7.5 µM (by protocol) | actives 0.32% (n = 300,000) | AID 1910;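 active = mean activation of at least 10% of the iron chelator positive control signal, with at least half of replicates also reaching 10%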
# AHR act confirm: human AHR activation, confirmation; actives 87% (n = 2,300); human cells, AHR-responsive luciferase reporter, luminescence; shares compounds with AHR activator; activation, % at 9 µM; in the data active = activation above about 49%;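 also: HepG2 hepatoma cells carrying a DRE-driven firefly luciferase reporter; 0% = vehicle wells and 100% = reference agonist wells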
# PXR counter: activates human PXR in AHR activator counter-screen; shares compounds with AHR activator; cell-based PXR reporter, luciferase luminescence; activation, % at 11.6 µM; actives 88% (n = 2,300); in the data active = activation above about 11%;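 also: human hepatoma DPX-2 cells expressing full-length human PXR; 0% = DMSO and 100% = reference agonist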
# Target sequence (O75469 whole entry, looked up): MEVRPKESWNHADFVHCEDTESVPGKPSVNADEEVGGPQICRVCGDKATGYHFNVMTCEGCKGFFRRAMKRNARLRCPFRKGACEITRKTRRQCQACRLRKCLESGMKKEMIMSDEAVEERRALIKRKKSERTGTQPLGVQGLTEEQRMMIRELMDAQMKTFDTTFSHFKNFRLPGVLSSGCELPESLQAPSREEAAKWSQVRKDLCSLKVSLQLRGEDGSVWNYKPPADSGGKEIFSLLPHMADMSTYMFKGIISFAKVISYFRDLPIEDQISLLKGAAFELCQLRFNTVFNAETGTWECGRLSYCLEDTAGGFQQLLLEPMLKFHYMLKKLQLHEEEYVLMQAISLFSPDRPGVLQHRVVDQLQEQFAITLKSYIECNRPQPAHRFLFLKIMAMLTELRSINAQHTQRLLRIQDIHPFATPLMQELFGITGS
# The depositor's hits bear a star; . = no result shown. Sampled rows, rich in hits. Any-hit rate of the full collection: about 3.9%.
SMILES,SR-BI DiI inh,GAA850 FXN act,ABCB6 inh MLPCN,SR-BI DiI-HDL act,AHR activator,HIF act,AHR act confirm,PXR counter
COc1cc2c3c(c1)C1(C(=O)N3C(C)(C)C=C2C)C(C#N)=C(N)Oc2cc(O)ccc21 (centres undefined),8,-2,101,-8,93*,0,39,2
CCc1ccc(/C=N/NC(=O)c2cc(C)on2)s1,11,5,100,-11,18,1,.,.
Cc1ccc(NCc2nc3ccccc3n2C)cc1C,-39,2,96,39,103*,-3,127*,26*
C=CCc1cccc(/C=N/NC(=O)CNc2ccccc2)c1O,21,-3,118,-21,90*,0,69*,47*
Cc1ccc(O)c(NC(=O)c2cccc(NC(=O)c3ccco3)c2)c1,8,2,88,-8,104*,1,129*,21*
CCC(C(=O)NCCN1CCN(C)CC1)n1c(C)c2cnn(-c3ccccc3)c(=O)c2c1C (centres undefined),10,-1,97,-10,-3,0,.,.
O=C(C[n+]1ccc(C(=O)c2ccccc2)cc1)Nc1ccccc1OC(F)F,2,-1,101,-2,-1,.,.,.
NC1=NC(=O)/C(=C/c2cn(Cc3ccccc3)c3ccccc23)S1,5,7,92,-5,116*,-34,87*,25*
Cc1c(NS(=O)(=O)c2ccc3c(c2)OCCO3)cccc1-c1nc2cccnc2s1,-5,2,92,5,2,0,.,.
C=CCOc1cccn2c(N(C=O)Cc3ccc(OC)cc3)c(CC)nc12,.,-1,93,.,.,.,.,.
Cc1ccc(/C(N)=N/OC(=O)c2ccc(F)cc2)cc1,11,4,99,-11,4,5,.,.
C#CCn1c(O)c(N=NC(=O)CNC(=O)/C=C/c2ccccc2)c2ccccc21,7,0,97,-7,91*,0,107*,52*
CCn1ncc(-c2cc(C(=O)O)no2)c1C,-27,.,.,27,80*,0,6,3
O=C(N/N=C\c1cccnc1)c1ccc(Cl)cc1Cl,-24,-2,98,24,4,3,.,.
CC(C)n1ncc2c(C(=O)N3CCN(c4ccccc4)CC3)cc(-c3ccccc3)nc21,-1,2,92,1,-1,.,.,.
Cn1nc(C(=O)Nc2ccc3c(c2)OCO3)c2ccccc2c1=O,10,2,99,-10,123*,1,107*,10
COc1ccc(C)c2sc(N(CCN(C)C)C(=O)c3ccc4ccccc4c3)nc12,34,1,99,-34,8,0,.,.
CCC(=O)NC(c1ccc(C)cc1)c1cc(Cl)c2cccnc2c1O (centres undefined),-1,-5,99,1,12,.,.,.
COc1cc(C(=O)NCC2CCCCC2)ccc1OCc1c(C)noc1C,37,0,95,-37,-1,.,.,.
COc1ccc(C(=O)COc2ccccc2C#N)cc1,18,3,98,-18,90*,2,67*,23*
O=C(CN(c1ccc(F)cc1)S(=O)(=O)c1ccc2c(c1)OCCO2)Nc1ccc2c(c1)OCO2,.,-2,89,.,101*,-4,52*,72*
N#Cc1c(SCC(N)=O)nsc1SCc1ccccc1Cl,-2,2,94,2,101*,0,83*,22*
O=C1c2ccccc2-c2nc3ccccc3nc21,23,6,90,-23,115*,2,149*,.
c1ccc2oc(C3=NNC(=NC4CC4)SC3)cc2c1,82*,2,102,-82,137*,2,1,16*
COc1ccc(-c2nc3ccc([N+](=O)[O-])cc3o2)cc1,-16,2,99,16,-3,4,.,.
